SENP1 inh – human SENP1 catalytic domain inhibitors, primary screen, biochemical, FRET, uHTS. actives 0.21% (n = 360,000). inhibition, % at 10 µM. AID 624204, 2012. recombinant SENP1 catalytic domain, CyPet-SUMO1-YPet FRET cleavage. Sentrin-specific protease 1 (Homo sapiens), Q9P0U3;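 active = inhibition at least 30% at 10 µM, raw YFP signal under a set limit, fluorescence ratio 0.5 to 1.5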;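 also: 0% = enzyme with DMSO and 100% = no enzyme wells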
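Material: hSENP1 catalytic domain, recombinant; medium: Tris pH 8 with BME, BSA, NP40 and catalase; compound: single concentration of 10 µM compound, 0.5% DMSO final; technique: FRET read of cyan and yellow fluorescence; timing: 50 min enzyme reaction, room temperature, light-protected; reagent: SFCypet-SUMO1-SFYpet substrate at 25 nM; control set: no-enzyme low, enzyme-DMSO high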
SENP6 block – SENP6 protease inhibitors, primary screen, biochemical, luminescence, uHTS | Sentrin-specific protease 6 (Homo sapiens), Q9GZR1 | Recombinant SENP6 catalytic domain, aminoluciferin luminescence | inhibition, % at 10 µM | actives 1.8% (n = 330,000) | AID 2599, 2010;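 active = inhibition above about 50% at the single tested dose, limit read from the data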;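 also: plate controls were DMSO wells with enzyme for no effect and DMSO wells lacking enzyme for full effect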
Target sequence (Q9GZR1 628-1112 limits assumed): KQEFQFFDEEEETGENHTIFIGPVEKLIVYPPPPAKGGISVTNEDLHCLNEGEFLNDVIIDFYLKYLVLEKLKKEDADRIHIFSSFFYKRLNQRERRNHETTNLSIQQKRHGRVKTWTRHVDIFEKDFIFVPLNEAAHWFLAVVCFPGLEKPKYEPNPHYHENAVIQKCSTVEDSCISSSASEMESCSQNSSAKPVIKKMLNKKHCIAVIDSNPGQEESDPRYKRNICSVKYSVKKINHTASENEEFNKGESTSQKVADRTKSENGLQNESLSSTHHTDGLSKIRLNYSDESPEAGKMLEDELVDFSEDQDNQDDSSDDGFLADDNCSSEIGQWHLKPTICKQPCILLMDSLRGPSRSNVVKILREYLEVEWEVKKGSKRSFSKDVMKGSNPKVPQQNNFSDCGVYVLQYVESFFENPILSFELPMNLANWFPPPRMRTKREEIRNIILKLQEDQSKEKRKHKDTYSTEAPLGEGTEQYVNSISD
SENP8 block-1 – SENP8 protease inhibitors, primary screen, biochemical, luminescence. Sentrin-specific protease 8 (Homo sapiens), Q96LD8. inhibition, % at 10 µM. actives 1.2% (n = 330,000). purified SENP8, Z-RLRGG-aminoluciferin cleavage. AID 2540, 2010; in the data active = inhibition above about 50%
Target sequence (Q96LD8 whole entry, looked up): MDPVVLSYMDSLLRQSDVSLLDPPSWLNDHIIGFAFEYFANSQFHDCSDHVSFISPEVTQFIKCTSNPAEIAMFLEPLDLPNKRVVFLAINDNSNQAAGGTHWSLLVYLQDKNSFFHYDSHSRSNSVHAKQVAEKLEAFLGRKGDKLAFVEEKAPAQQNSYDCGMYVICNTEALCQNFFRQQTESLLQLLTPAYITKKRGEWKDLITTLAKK
Apaf1 inhib – inhibitors of human Apaf-1 apoptosome, primary screen, biochemical, DEVD-Rh110 fluorescence, uHTS. actives 0.71% (n = 330,000). inhibition, % at 20 µM. reconstituted apoptosome caspase-3 activity. Apoptotic protease-activating factor 1 (Homo sapiens), O14727; active = inhibition of at least 40% at 20 µM;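 also: plate controls were DMSO wells for no effect and DEVD-CHO caspase inhibitor wells for full effect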
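System: reconstituted apoptosome with Apaf-1, cytochrome c, caspase-9, procaspase-3, dATP; Signal: Rh110 fluorescence intensity; Schedule: 30 min compound preincubation, 50 min activation, room temperature; Reagent: cytochrome c trigger plus (Z-DEVD)2-Rh110 caspase-3 substrate.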
SENP8 block-2 – human SENP8 protease inhibitors, primary screen, biochemical, fluorescence, Nedd8 protein substrate, uHTS. inhibition, % at 20 µM. AID 602440, 2012. recombinant SENP8. Sentrin-specific protease 8 (Homo sapiens), Q96LD8. actives 0.64% (n = 360,000); in the data active = inhibition mostly above about 40%, no sharp cut-off; inactive = mostly below about 27%
SENP7 block – SENP7 protease inhibitors, primary screen, biochemical, luminescence, uHTS | recombinant SENP7, Z-RLRGG-aminoluciferin luminescence, 40 min | Sentrin-specific protease 7 (Homo sapiens), Q9BQF6 | actives 1.5% (n = 330,000) | inhibition, % at 5 µM;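 active = inhibition above about 50% at the single test dose, limit read from the data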;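 also: plate controls were DMSO with enzyme for no effect and no enzyme buffer wells for full effect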
SENP8 inh conf – human SENP8 protease inhibitors, confirmation, biochemical, Nedd8 protein substrate, single concentration | shares compounds with SENP8 block-2 | purified SENP8, Nedd8-AMC/pro-Nedd8 cleavage fluorescence, 30 min | inhibition, % at 25 µM | actives 15% (n = 1,400); in the data active = inhibition mostly above about 39%, no sharp cut-off; inactive = mostly below about 34%
* = called active by the depositor; / = no result shown. Rows were chosen to be rich in hits. Some 2.9% of all compounds tested hit in one or more screens of this group.

SMILES | SENP1 inh | SENP6 block | SENP8 block-1 | Apaf1 inhib | SENP8 block-2 | SENP7 block | SENP8 inh conf
COc1ccccc1CN1CC(C(=O)NCC2(O)CCCCC2)CCC1=O (stereo unspecified) | 3 | / | / | / | 16 | / | /
CC1=NN(c2ccc(Cl)c(C(=O)O)c2)C(=O)C1 | 3 | 11 | 3 | 8 | 70* | 17 | 17
CCN(CC)C(=O)C1=C(C)N(CCC2=CCCCC2)C(=O)C(CC(=O)NCc2cccs2)C1 (stereo unspecified) | 0 | / | / | / | 4 | / | /
O=C(NCc1cccs1)C1CCCN1C(=O)Nc1ccc(F)cc1 (stereo unspecified) | 5 | -13 | 1 | -20 | 41* | 9 | 13
CC(O)/C=C/C1OC(=O)CC1Nc1ccc(C=O)cc1 (stereo unspecified) | 4 | 3 | -7 | -10 | 52* | 1 | 15
COc1ccc(CCN(C)c2ccc(S(=O)(=O)N3CCCC3)cc2[N+](=O)[O-])cc1OC | 2 | 5 | -8 | 12 | 43* | -5 | 10
CSCC[C@H](NC(=O)N1CCn2c1nc1ccccc12)C(=O)N[C@H](Cc1ccccc1)C(=O)O | -1 | -1 | 1 | -7 | 49* | 12 | 9
CN(C)c1ccc(N2CN=C3SCC(=O)N3C2)cc1 | 3 | 6 | -1 | 26 | 52* | 9 | 17
O=C(N/N=C\c1ccc(F)cc1)c1ccc(F)cc1 | -1 | -12 | -6 | -1 | -4 | 4 | /
COC(=O)CCCC1=CC2=CC(=O)C(C)(OC(=O)c3cccs3)C(=O)C2=CN1CCCCO (stereo unspecified) | -23 | 15 | 7 | 38 | 53* | 2 | 56*
CCN(CC)S(=O)(=O)c1ccc(N2CCN(c3cccc(OC)c3)CC2)c([N+](=O)[O-])c1 | 2 | -6 | -1 | 13 | 43* | 8 | -3
CN1CCN(C2CN(C3CCCCC3)S(=O)(=O)C2)CC1 (stereo unspecified) | 1 | / | / | / | 9 | / | /
CCOC(=O)c1cc([N+](=O)[O-])cc([N+](=O)[O-])c1Sc1ncnc2nc[nH]c12 | 1 | / | / | / | 63* | / | 34
CO/N=C(/c1nonc1N)N1CCN(c2ccc([N+](=O)[O-])cc2)CC1 | -4 | -3 | 2 | -10 | 41* | 5 | 0
CCN1CCN(c2ccc(NC(=O)c3ccc([N+](=O)[O-])o3)cc2Cl)CC1 | -1 | / | / | / | 52* | / | 20
COc1ccc([N+](=O)[O-])cc1N(CC(O)CN1C(=O)NC(C)(C)C1=O)S(=O)(=O)c1ccc(C)cc1 (stereo unspecified) | 3 | / | / | / | 8 | / | /
COCCN1Cc2cccc(C(=O)NCc3cccs3)c2C1=O | -2 | -4 | -2 | -20 | 42* | -6 | 6
COc1ccc(NC(=O)/C=C/C(=O)O)c([N+](=O)[O-])c1 | 3 | 4 | 2 | 3 | 17 | -6 | /
CCCn1c(=C(C#N)C#N)s/c(=C2\C=Cc3ccccc3N2CC)c1=O | 15 | / | / | / | 52* | / | 10
CC(C)N(Cc1cnn(C)c1)Cc1nc(Cc2ccccc2Cl)no1 | 5 | -5 | -3 | -7 | 47* | 8 | 2
O=C(c1ccccc1)[C@@H]1[C@@H](C(=O)c2ccc(F)cc2)[C@@]2(C(=O)Nc3ccccc32)[C@H]2c3ccccc3C=CN12 | 9 | 64* | 28 | 64* | 54* | 13 | 66*
CC1=NCCN1S(=O)(=O)c1cc(Cl)ccc1Cl | 1 | -8 | -3 | 0 | 48* | -8 | 9
O=C(CCCNC(=O)c1ccc(Cl)cc1)Nc1ccc(F)c(S(=O)(=O)N2CCOCC2)c1 | -2 | -10 | -8 | 5 | -9 | 9 | /
Cc1ccccc1NNC(N)=S | 2 | 3 | -2 | -5 | 51* | 10 | 11
COc1ccccc1-c1cnc(C(O)c2ccc(Cl)c(Cl)c2)[nH]1 (stereo unspecified) | -2 | / | / | / | 4 | / | /
SMILES | SENP1 inh | SENP6 block | SENP8 block-1 | Apaf1 inhib | SENP8 block-2 | SENP7 block | SENP8 inh conf
COc1cc(=O)n(C)c2c(O)cccc12 | 3 | -15 | -5 | 1 | 56* | -1 | 0
O=C(NCc1ccc2c(c1)OCO2)C1CC(c2cccc(Br)c2)=NO1 (stereo unspecified) | -2 | -21 | -8 | 4 | 40* | -4 | 11
Oc1c(Br)cc(Br)cc1CNc1ccccn1 | 2 | 3 | 3 | -10 | 34 | 0 | /
CC(C)Oc1cc(F)ccc1-c1cc(C(=O)Nc2cccc(C(F)(F)F)c2)[nH]n1 | -1 | / | / | / | 12 | / | /
CNC(=S)N/N=C/c1ccc(-c2ccc(Cl)c([N+](=O)[O-])c2)o1 | 0 | 14 | 14 | 16 | 33* | 3 | 1
CC(=O)Nc1ccc(-c2csc(NC(=O)Cc3cccc(F)c3)n2)cc1 | -7 | -2 | 1 | 5 | -6 | -1 | /
COC(=O)Cc1c(C)nc2nc(-c3ccc(C)cc3)[nH]n2c1=O | 0 | -12 | -5 | -2 | 46* | -6 | -9
CCCCOc1ccc(S(=O)(=O)NC(=O)C2(C)CCN2C(=O)c2c(C)noc2C)cc1 (stereo unspecified) | 2 | / | / | / | 14 | / | /
COc1ccccc1-c1noc2c1C(=O)N(Cc1cn(C3CCCC3)nn1)CC2 | 1 | / | / | / | 18 | / | /
O=c1cc(NCCCO)c2ccccc2o1 | 1 | -7 | -2 | 12 | 10 | 4 | /
COc1cc(C=C2CN(C)C(=O)C2=O)ccc1O | 6 | / | / | / | 20 | / | /
O=C(COc1ccc(Br)cc1CO)Nc1ccc(F)cc1 | -2 | -16 | -11 | 8 | 41* | -6 | 18
COc1ccc(C2C(C(C)=O)=C(O)C(=O)N2C)c(OC)c1 (stereo unspecified) | 1 | -5 | -3 | 33 | 42* | 10 | 26
COc1ccc(NC(=O)Nc2ccccc2SC)c(OC)c1 | -3 | 12 | 2 | 7 | 8 | 7 | /
COc1cc(C)c(C(=O)Oc2cc(C)c(C(=O)O)c(O)c2C)c(OC)c1C | 2 | -5 | -13 | 6 | 44* | 12 | 15
COC(=O)c1ccc(NC(=O)CN(c2ccc(OC)cc2)S(C)(=O)=O)cc1 | 4 | 2 | 2 | 5 | 41* | 8 | 17
O=C1C2C3C=CC(O3)C2C(=O)N1N=Cc1cccc2ccccc12 (stereo unspecified) | 1 | / | / | / | -2 | / | /

High-throughput results from PubChem BioAssay.
